Experimental data pooled from the literature.
Compare with care: the assays were run in different laboratories.
Target: MAP kinase-activated protein kinase 2 (MAPKAPK2, Homo sapiens, UniProt P49137)

| SMILES | read-out | mode | technique | tested at | quantity | value |
| --- | --- | --- | --- | --- | --- | --- |
| CSc1nc(C)c(-c2ccnc(Nc3ccc(N4CCOCC4)cc3)c2)[nH]1 | enzyme activity | inhibitor |  | 10 µM | inhibition | -1.9% |
| Nc1cnc(N2CCc3cc(S(=O)(=O)Nc4c(F)cc(Cl)cc4F)cc(N4CCCC4=O)c32)nc1 | cell-free assay |  | competition with immobilised ligand | 1 µM | remaining binding | 100% |
| COc1cc(Nc2cnc(C#N)c(O[C@H](C)CN(C)C)n2)ncc1-c1cnn(C)c1 | enzyme activity | inhibitor | radiometric | 1 µM | remaining activity | 112% |
| Cc1nc(C2CCN(C(=O)c3ccc(OC(F)(F)F)cc3N)CC2)c2ncc(N3CCN(C)CC3)cc2n1 | cell-free assay |  | competition with immobilised ligand | 1 µM | remaining binding | 100% |
| O=C(Nc1cnn(-c2csc(C(=O)NC3COC3)c2)c1)Nc1ccccc1Cl | enzyme activity | inhibitor |  | 5 µM | remaining activity | 97.1% |
| CN(C)C(=O)Cn1cc(-c2nc([C@@](C)(c3ccc(-c4cnc(N)nc4)cc3)C3CC3)no2)cn1 | cell-free assay |  | competition with immobilised ligand | 1 µM | remaining binding | 92% |
| CNC(=O)c1cc(Oc2ccc(NC(=O)Nc3ccc(Cl)c(C(F)(F)F)c3)cc2)ccn1 | enzyme activity | inhibitor |  | 10 µM | inhibition | 6% |
| O=C1NC(=O)c2cc(Nc3ccc(F)cc3)c(Nc3ccc(F)cc3)cc21 | cell-free assay |  |  | 0.5 µM | remaining signal | 95.7% |
| O=C(CSc1nc2nccnc2c(=O)n1CCc1ccccc1)Nc1nccs1 | enzyme activity | inhibitor |  | 10 µM | inhibition | 6% |
| O=C(Nc1cnn(-c2csc(C(=O)NC3COC3)c2)c1)Nc1c(F)cccc1Cl | enzyme activity | inhibitor |  | 5 µM | remaining activity | 99.8% |
| FC(F)(F)Oc1cccc(-c2cnc3ccc(-c4ccncc4)nn23)c1 | enzyme activity | inhibitor | radiometric | 5 µM | activity vs control | 96% |
| CCCOc1ccc(OC)c(F)c1C(=O)c1ccc(C(=O)N[C@@H]2CNC[C@H]2NC(=O)c2ccc3[nH]ncc3c2)cc1 | enzyme activity | inhibitor |  | 10 µM | remaining activity | 49% |
| CN1CC(Oc2cnc(C#N)cc2-c2ccn3nc(NC(=O)C4CC4)cc3c2)C1 | enzyme activity | inhibitor |  | 1 µM | inhibition | -21% |
| Nc1nc(NC2CCCCC2)sc1C(=O)c1ccccc1 | enzyme activity | inhibitor |  | 10 µM | remaining activity | 96% |
| Cc1ccc(Nc2nccc(N(C)c3ccc4c(C)n(C)nc4c3)n2)cc1S(N)(=O)=O | enzyme activity | inhibitor |  | 0.3 µM | inhibition | 4% |
| O=C1CCc2cc(Nc3cc(OC4CCOCC4)c([N+](=O)[O-])cc3Cl)ccc2N1 | cell-free assay |  | competition with immobilised ligand | 1 µM | remaining binding | 99% |
| O=C1Nc2ccc(Cl)cc2C1=Cc1cc(Cl)c(O)c(Cl)c1 | cell-free assay |  |  | 0.5 µM | remaining signal | 100% |

| SMILES | read-out | mode | technique | tested at | quantity | value |
| --- | --- | --- | --- | --- | --- | --- |
| CCOc1cc(-c2nncn2C)ccc1Nc1ncc2cc(C)nc(NCC(C)(C)C)c2n1 | enzyme activity | inhibitor | FRET | 1 µM | inhibition | 24% |
| COc1cc2ncnc(Nc3ccc(Oc4ccccc4)cc3C)c2cc1OC | enzyme activity | inhibitor |  | 1 µM | inhibition | 4% |
| CS(=O)(=O)N1CCCC(NC(=O)[C@H](CCC2CCCCC2)NC(=O)c2ccc(CNc3ncnc4c3nnn4-c3ccccc3)cc2)C1 (stereo partly drawn) | cell-free assay |  | competition with immobilised ligand | 0.1 µM | remaining binding | 100% |
| Nc1nc(Nc2ccccc2)sc1C(=O)c1c(F)cccc1F | enzyme activity | inhibitor |  | 10 µM | remaining activity | 99% |
| Cc1c(NC(=O)c2cc(C(N)=O)nc3cc(F)ccc23)c(C(F)(F)F)nn1Cc1ccc(C#N)cc1 | cell-free assay |  | competition with immobilised ligand | 1 µM | remaining binding | 97% |
| CC(C)(C)c1nc(-c2cccc(NS(=O)(=O)c3c(F)cccc3F)c2F)c(-c2ccnc(N)n2)s1 | enzyme activity | inhibitor | radiometric | 1 µM | remaining activity | 69% |
| CN(C)C1CCN(CC#Cc2nn(C3CCCC3)c3nc(NCc4ccccc4)ncc23)C1 (stereo not drawn) | enzyme activity | inhibitor | FRET | 10 µM | inhibition | 0% |
| Oc1cccc(-c2nc(N3CCOCC3)c3oc4ncccc4c3n2)c1 | enzyme activity | inhibitor |  | 10 µM | remaining activity | 90% |
| CCS(=O)(=O)c1cc2cc(C[C@](O)(CC(C)(C)c3ccc(F)cc3C(N)=O)C(F)(F)F)[nH]c2cn1 | cell-free assay |  | competition with immobilised ligand | 1 µM | remaining binding | 100% |
| Cc1cc(NC(=O)c2cccc3cc(-c4cccc5[nH]nc(N)c45)ccc23)ccc1F | enzyme activity | inhibitor |  | 0.1 µM | activity vs control | 95% |
| CCN(CC)CCNC(=O)c1c(C)[nH]c(/C=C2\C(=O)Nc3ccc(F)cc32)c1C | enzyme activity | inhibitor |  | 0.3 µM | inhibition | 7% |
| CCCS(=O)(=O)Nc1ccc(F)c(C(=O)c2c[nH]c3ncc(-c4ccc(Cl)cc4)cc23)c1F | enzyme activity | inhibitor |  | 1 µM | inhibition | < 10% |
| Cc1ncc([N+](=O)[O-])n1C(=NO)c1ccccc1C(F)(F)F | enzyme activity | inhibitor |  | 10 µM | inhibition | 21.4% |
| Cc1ccc(NC(=O)c2ccc(CN3CCN(C)CC3)cc2)cc1Nc1nc(-c2cccnc2)cs1 | cell-free assay |  |  | 0.5 µM | remaining signal | 102% |
| c1ccc(N2CCN(Cc3nc4ccccc4[nH]3)CC2)nc1 | binding |  | competition with immobilised ligand | 1 µM | remaining binding | 100% |
| COc1cc(/C=C/C(=O)CC(=O)/C=C/c2ccc(O)c(OC)c2)ccc1O | enzyme activity | inhibitor |  | 1 µM | activity vs control | 90% |
